{"source": "ChEMBL document CHEMBL4190301", "about": "“Isolation, Structure Elucidition, and Immunosuppressive Activity of Diterpenoids from Ligularia fischeri” (J Nat Prod, 2017)", "key": {"[1]": {"tested_on": "HMy2.C1R", "test": "Immunosuppressive activity in human HMy2.C1R cells assessed as cell growth inhibition at 2.5 to 40 uM after 48 hrs by SRB assay", "assay_type": "functional, cell-based", "outline": "(§1)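 Human B lymphoblast HMy2.CIR cells were seeded in 96-well plates in medium with 5% FBS. After 24 h, a plate was TCA-fixed as time zero (T0). Cells were then exposed to DMSO or compound at 2.5–40 μM for 48 h, fixed with 10% TCA and stained with 0.4% SRB in 1% HOAc. Bound dye was solubilized in 10 mM Trizma base and read at 540 nm. Percentage growth was calculated from T0, control and treated absorbances; mean ± SD, n = 3.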"}, "[2]": {"tested_on": "HMy2.C1R", "test": "[…] in human HMy2.C1R cells at 2.5 to 40 uM after 48 hrs by SRB assay", "assay_type": "functional, cell-based", "outline": "as §1"}, "[3]": {"tested_on": "HMy2.C1R", "test": "Immunosuppressive activity in human HMy2.C1R cells assessed as cell growth at 2.5 uM after 48 hrs by SRB assay relative to control", "assay_type": "functional", "outline": "as §1"}, "[4]": {"tested_on": "HMy2.C1R", "test": "Immunosuppressive activity in human HMy2.C1R cells assessed as cell growth inhibition after 48 hrs by SRB assay"}, "[5]": {"tested_on": "HMy2.C1R", "test": "Immunosuppressive activity in human HMy2.C1R cells assessed as cell growth at 40 uM after 48 hrs by SRB assay relative to control", "assay_type": "functional", "outline": "as §1"}, "[6]": {"tested_on": "HMy2.C1R", "test": "Immunosuppressive activity in human HMy2.C1R cells assessed as cell growth at 5 uM after 48 hrs by SRB assay relative to control", "assay_type": "functional", "outline": "as §1"}, "[7]": {"tested_on": "HMy2.C1R", "test": "Immunosuppressive activity in human HMy2.C1R cells assessed as cell growth at 10 uM after 48 hrs by SRB assay relative to control", "assay_type": "functional", "outline": "as §1"}, "[8]": {"tested_on": "HMy2.C1R", "test": "Immunosuppressive activity in human HMy2.C1R cells assessed as cell growth at 20 uM after 48 hrs by SRB assay relative to control", "assay_type": "functional", "outline": "as §1"}}, "note": "The source made the active and inactive calls. The rule behind the calls is not given here.", "data": [{"compound": "C[C@@]12CC[C@@H](O)[C@@](C)(C(=O)O)[C@H]1CC[C@@]13C[C@@H](CC[C@H]12)[C@@](O)(CO)C3", "values": [{"measurement": "inhibition", "setting": "[1]", "value": "inactive"}]}, {"compound": "C=C1[C@H](O)CC[C@@H]2[C@@]3(C)CC[C@](C)(O)C[C@@H]3CC[C@@]12C", "values": [{"measurement": "Activity", "setting": "[2]", "value": "Dose-dependent effect"}]}, {"compound": "CC1(C)CCC[C@]2(C)[C@@H]1CC[C@@]13C[C@@H](CC[C@H]12)[C@](C)(O)C3", "values": [{"measurement": "inhibition", "setting": "[1]", "value": "inactive"}]}, {"compound": "C[C@]12CCC[C@]3(COC1=O)[C@@H]2C[C@H](O)[C@@]12C[C@@H](CC[C@]13O)[C@](C)(O)C2", "values": [{"measurement": "inhibition", "setting": "[1]", "value": "inactive"}]}, {"compound": "C[C@]12CCC[C@]3(COC1=O)[C@@H]2CC[C@@]12C[C@@H](CC[C@]13O)[C@](C)(O)C2", "values": [{"measurement": "Activity", "setting": "[2]", "value": "Dose-dependent effect"}]}, {"compound": "CC1(C)CCC[C@]2(C=O)[C@@H]1CC[C@@]13C[C@@H](CC[C@H]12)[C@](C)(O)C3", "values": [{"measurement": "inhibition", "setting": "[1]", "value": "inactive"}]}, {"compound": "COc1cc(/C=C/C(=O)OC[C@@]2(O)C[C@@]34CC[C@@H]5C(C)(C)CCC[C@@]5(C(=O)O)[C@@H]3CC[C@@H]2C4)ccc1O", "values": [{"measurement": "inhibition", "setting": "[1]", "value": "inactive"}]}, {"compound": "C=C[C@](C)(O)CC[C@@H]1C(=C)CC[C@@H]2C(C)(C)C[C@@H](O)C[C@@]12C", "values": [{"measurement": "Ratio", "setting": "[3]", "value": 0.934}, {"measurement": "IC50", "setting": "[4]", "value": 31.4, "unit": "µM"}, {"measurement": "Ratio", "setting": "[5]", "value": 0.39}, {"measurement": "Ratio", "setting": "[6]", "value": 0.812}, {"measurement": "Ratio", "setting": "[7]", "value": 0.761}, {"measurement": "Ratio", "setting": "[8]", "value": 0.648}]}, {"compound": "CC1(C)CCC[C@]2(C(=O)O)[C@@H]1CC[C@@]13C[C@@H](CC[C@H]12)[C@](C)(O)C3", "values": [{"measurement": "inhibition", "setting": "[1]", "value": "inactive"}]}, {"compound": "CC1(C)CCC[C@]2(C=O)[C@@H]1CC[C@@]13C[C@@H](CC[C@H]12)[C@@](O)(CO)C3", "values": [{"measurement": "Ratio", "setting": "[3]", "value": 0.791}, {"measurement": "IC50", "setting": "[4]", "value": 13.3, "unit": "µM"}, {"measurement": "Ratio", "setting": "[5]", "value": 0.301}, {"measurement": "Ratio", "setting": "[6]", "value": 0.685}, {"measurement": "Ratio", "setting": "[7]", "value": 0.525}, {"measurement": "Ratio", "setting": "[8]", "value": 0.455}]}, {"compound": "C[C@]12CCC[C@@]3(COC1=O)[C@@H]1[C@@H]4C[C@@H]5C[C@@]1(CC[C@@H]32)C[C@]5(C)O4", "values": [{"measurement": "inhibition", "setting": "[1]", "value": "inactive"}]}, {"compound": "C[C@]12CCC[C@@]3(COC1=O)[C@@H]1CC[C@@H]4C[C@@]1(CC[C@@H]32)C[C@@]4(C)O", "values": [{"measurement": "Ratio", "setting": "[3]", "value": 0.849}, {"measurement": "IC50", "setting": "[4]", "value": 56.3, "unit": "µM"}, {"measurement": "Ratio", "setting": "[5]", "value": 0.6}, {"measurement": "Ratio", "setting": "[6]", "value": 0.809}, {"measurement": "Ratio", "setting": "[7]", "value": 0.762}, {"measurement": "Ratio", "setting": "[8]", "value": 0.683}]}, {"compound": "CC1(C)CCC[C@]2(C(=O)O)[C@@H]1CC[C@@]13C[C@@H](CC[C@H]12)[C@@](O)(CO)C3", "values": [{"measurement": "inhibition", "setting": "[1]", "value": "inactive"}]}]}
